Most compounds without a hit are left out; they make up all but 3.1% or so of the library.
CFTR F508del cor – F508del CFTR correction, initial screen, CFBE line, single point. CFBE cells, YFP halide quenching; stimulated with forskolin plus potentiator P3; % fluorescence drop versus neutral controls. activity (quench increase), % at 7.58 µM. 350,000 compounds, 0.36% hits;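 active means mean added fluorescence quench of at least 8% versus neutral control, with both replicates also reaching 8%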;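 further: cells transiently co-express mutant CFTR-F508del with the halide-sensitive YFP; corrector assay measuring rescue of mutant channel to the surface after 24 h compound exposure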
miR122 inh – miR-122 Renilla sensor signal increase in Huh7, primary screen, miR-122 inhibitor project, cell-based, single point, plate reader | Huh7 miR-122 Renilla luciferase sensor, 48 h; neutral wells = 0, positive control = 100 | activation (reporter increase), % at 12.5 µM | 340,000 compounds, 0.3% hits | AID 602342, 2012;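 active means mean replicate activation score at least 90 and every replicate individually at or above 90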;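 further: higher luciferase means less miR-122 activity so hits act as miR-122 inhibitors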
GSIS activator – GLuc luminescence reporter in INS-1E cells, primary screen for activators of glucose-dependent secretion of insulin; activation, % at 16.6 µM; AID 743287, 2014; 370,000 compounds, 0.61% hits; INS-1E GLuc reporter insulin secretion, 2-3 h;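 active means lowest replicate activation of at least 40%, so every replicate reaches that level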;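 further: 0% = median of neutral control wells and 100% = median of IBMX positive control wells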
HIV Env fusion – inhibitors of HIV-1 Env-driven cell-cell fusion, primary screen, HeLa-JRFL effector, CEM21 target cells, luciferase; inhibition, % at 12.3 µM; 360,000 compounds, 1.1% hits;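 active means mean replicate inhibition score of at least 50 and every replicate individually at or above 50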;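 further: 0% = plate neutral controls and 100% = maraviroc near 300 nM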
Cneo AK release – Cryptococcus neoformans cell lysis inducers, primary screen, AK release luminescence, single concentration | C. neoformans lysis, adenylate kinase release luminescence, 4 h; normalised: neutral wells 0, clomiphene wells 100 | lysis activity, % at 15 µM | 360,000 compounds, 0.2% hits | AID 651654, 2012;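 active means mean lysis activity across replicates of at least 80%, whatever share of replicates individually reach that level; inactive means mean lysis activity below 80%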
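Material – Cryptococcus neoformans yeast cells · Quantity – 5 × 10^6 yeast cells/mL · Buffer or medium – YPD medium · Compound – single dose · Timing – 4 h static compound exposure, 37 °C, read 1 h post-reagent · Signal – adenylate kinase release luminescence · Read-out basis – lysis from increased AK signal · Benchmarks – Clomiphene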
Ecoli rRNA inh – reduced GFP signal of wild-type E. coli, primary screen, bacterial rRNA inhibitor project, GFP/RFP fluorescence, OD600, single point | E. coli WT GFP vs humanized-ribosome RFP mutants, 24 h; active compounds read low; DMSO median 0, no signal -100 | GFP signal change (wild-type ribosome), % (no concentration beside the values) | 350,000 compounds, 1.6% hits | AID 720706, 2013;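 active means significant combined selectivity score with lowered wild-type GFP, culture density cut under 30%, mutant RFP and density less affected; inactive means any of these conditions unmet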
An asterisk follows results filed as active; x = not tested or not shown; ! = not active in a repeat; [ ] = dose if it differs, or a comment.

SMILES	CFTR F508del cor	miR122 inh	GSIS activator	HIV Env fusion	Cneo AK release	Ecoli rRNA inh
CCC(=O)N1CCC2(CC1)CN(C(=O)c1cnccn1)[C@@H](CO)c1c2c2ccc(OC)cc2n1C	0	x	13	x	x	2
CCOC(=O)C1=C(C)N(CCCCCC(=O)O)C(=O)NC1c1cccc([N+](=O)[O-])c1 (centres undefined)	1	-4	-1	-13	0	3
O=C(COc1ccc2c(c1)C(=O)CC1(CCCCC1)O2)NCc1ccccn1	x	-3	-4	-48	1	x
CCOC(=O)C1=C(COC(=O)/C=C/c2cccc(OC)c2OC)NC(=O)NC1C (centres undefined)	0	x	57*	-1	-1	-9
Cc1ccccc1OCc1nnc(SCC(=O)Nc2ccc3c(c2)oc2ccccc23)n1C	x	2	131*	-85	1	x
O=C(c1ccccc1)c1coc2ccc(O)c(Cl)c12	-5	-5	-5	x	-2	-45*
COCC#Cc1ccc([C@H]2[C@H]3CN(C(=O)Nc4cc(F)ccc4F)CC(=O)N3[C@H]2CO)cc1	x	x	3	x	x	2
N#C/C(C(N)=O)=C1/SC(Cc2ccc(F)cc2)C(=O)N1c1ccccc1 (centres undefined)	0	x	-10	25	x	-6
Cc1noc(C)c1C(=O)N(C)C[C@H]1OCc2ccccc2-c2ccccc2C(=O)N([C@H](C)CO)C[C@@H]1C	-1	x	12	13[16.7 µM]	-3	-2
CCC(=O)N1C[C@H]2[C@@H](c3ccccc31)[C@@H](CO)N2C(=O)Nc1ccccc1F	-1	25[16.7 µM]	3	x	0	4
COCCNC(=O)C1Cc2c(ccc3ccccc23)O1 (centres undefined)	-2	0	-6	-3	0	8
COc1ccc(NC(=O)Nc2ccc3c(c2)C(=O)N([C@H](C)CO)C[C@@H](C)[C@H](CN(C)Cc2ccccc2)OCCCC[C@@H](C)O3)cc1	-3	-3[16.7 µM]	-22	-43[16.7 µM]	3	3
COc1ccc(C(=O)Nc2ccc(N3CCN(Cc4ccccc4)CC3)cc2)cc1	1	0	-11	9	x	1
CN(C)CC(=O)N[C@@H]1C=C[C@H](CC(=O)NCCN2CCCCC2)O[C@H]1CO	4	x	1	-2[16.7 µM]	-3	1
C[C@@H]1CN([C@@H](C)CO)C(=O)c2cc(NC(=O)Nc3cccc4ccccc34)ccc2O[C@@H](C)CCCCO[C@@H]1CN(C)Cc1ccccc1	-2	-2[16.7 µM]	-8	15[16.7 µM]	-4	-1
Cc1cccc(C2C3=C(Nc4[nH]n(-c5ccccc5)c(=O)c42)c2ccccc2C3=O)c1 (centres undefined)	x	x	-13	23	x	-38*
Cc1ccc(NC(=O)c2oc3ccc(S(=O)(=O)N4CCOCC4)cc3c2C)cc1C	x	1	79*	-14	-1	x
CCCC(=O)Nc1ccc2c(c1)C(=O)N(C)C[C@@H](OC)[C@@H](C)CN(C(=O)c1cccnc1)[C@H](C)CO2	-1	x	4	x	-2	1
C[C@H](CO)N1C[C@H](C)[C@H](CN(C)S(=O)(=O)c2ccccc2)Oc2c(NC(=O)Nc3ccc(C(F)(F)F)cc3)cccc2C1=O	0	9[16.7 µM]	-27	8[16.7 µM]	x	3
COc1ccc(NC(=O)N(C)C[C@H]2OCCCC[C@@H](C)Oc3ccc(NC(=O)c4ccccc4)cc3C(=O)N([C@H](C)CO)C[C@H]2C)cc1	3	44[16.7 µM]	-26	27[16.7 µM]	83*	0
Cc1oc(-c2ccc(Cl)cc2)nc1CN1CCCC(C(=O)NCc2cccnc2)C1 (centres undefined)	x	7	x	87*	7	x
C[C@H]1CN(C)C(=O)Cc2cc(NS(C)(=O)=O)ccc2O[C@H]1CN(C)C	x	x	24	x	x	0
Cc1ccccc1CN(C)C[C@H]1OCc2cnnn2CCCC(=O)N([C@H](C)CO)C[C@H]1C	2	-2[16.7 µM]	0	-2[16.7 µM]	5	-2
CC(C)NC(=O)N1[C@@H](CO)[C@H](c2ccccc2)[C@@H]1CNC(=O)CN(C)C	-2	14[16.7 µM]	13	x	-3	6
Cc1ccc(S(=O)(=O)N[C@H]2C=C[C@@H](CC(=O)N3CCC(Cc4ccccc4)CC3)O[C@H]2CO)cc1	0	-2[16.7 µM]	-5	56*[16.7 µM]	85*	-1
SMILES	CFTR F508del cor	miR122 inh	GSIS activator	HIV Env fusion	Cneo AK release	Ecoli rRNA inh
CCCOc1ccc(C(F)(F)F)cc1NC(=O)CCc1c(C)noc1C	2	-9	-4	98*	0	-2
CCc1ccc(NC(=O)CSCc2nc(N)nc(Nc3ccccc3CC)n2)cc1	x	-5	-33	61*	22	x
CC(C)NC(=O)Nc1ccc2c(c1)CC(=O)N([C@H](C)CO)C[C@H](C)[C@H](CN(C)Cc1ccc(C(=O)Nc3ccccc3N)cc1)O2	-3	114*[16.7 µM]	32	-76[16.7 µM]	x	-1
O=C(Nc1nc2ccc(Cl)cc2s1)c1ccco1	x	116*	x	-161	-5	x
O=C(Nc1ncn[nH]1)c1ccc(Cl)c(Cl)c1	-1	0	44*	-40	1	-1
COc1cccc(NC(=O)CSc2nc3c([nH]c4ccccc43)c(=O)n2C)c1	-1	x	12	2	x	3
CC[C@@]12C(=O)N(c3cccc(Br)c3)C(=O)N1[C@H](c1cccc(C)c1)[C@@H]1C(=O)N(Cc3ccccc3)C(=O)[C@@H]12	-2	2	7	65*	1	x
O=c1oc(=S)oc2c1[C@H](c1ccc(Cl)cc1)O[C@H](C1CCCC1)C2	-2	x	14	30	x	-10
COc1cc2ccc(=O)oc2c(O)c1OCC=C(C)C	x	3	8	x	-3	-21*
C[C@@H]1CCCCO[C@H](CN(C)C(=O)Nc2ccc3c(c2)OCO3)[C@@H](C)CN([C@H](C)CO)C(=O)c2cc(NS(C)(=O)=O)ccc2O1	-2	-3[16.7 µM]	-1	15[16.7 µM]	1	-1
C[C@@H]1CN([C@H](C)CO)C(=O)Cc2cc(N(C)C)ccc2O[C@H]1CN(C)C(=O)Nc1ccc(C(F)(F)F)cc1	-1	4[16.7 µM]	-8	4[16.7 µM]	-9	-1
COc1cccc(S(=O)(=O)Nc2ccc3c(c2)[C@@H]2C[C@@H](CC(=O)NCc4cccc(F)c4)O[C@H](CO)[C@@H]2O3)c1	1	9[16.7 µM]	-14	26[16.7 µM]	106*	1
O=C(CSc1ccc(-c2cccnc2)nn1)N1CCCc2ccccc21	-1	x	6	26	x	-23*
Cc1ccc(S(=O)(=O)N2CCN(C(=O)COC(=O)/C=C/c3ccc(Cl)cc3)CC2)c(C)c1	17*	x	-4	-5	-8	11
CCOC(=O)N1CCN(C(=O)C2CCN(C(=O)c3ccccc3C)CC2)CC1	-11	11	106*	x	-3	9

Screening results: PubChem, Broad Institute
